Experimental data published in ChEMBL document CHEMBL1128543, “Computer-aided design and synthesis of 5-substituted tryptamines and their pharmacology at the 5-HT1D receptor: discovery of compounds with potential anti-migraine properties” (J Med Chem, 1995).

What was measured:
[1] = target: T1, Muscarinic acetylcholine receptor M2 (Homo sapiens) (UniProt P08172); assay: Binding affinity against Muscarinic acetylcholine receptor M2 using rabbit saphenous vein assay.; assay type: tissue-based; conditions: Oryctolagus cuniculus, target entry is the homologue from another species
T1 sequence (whole entry): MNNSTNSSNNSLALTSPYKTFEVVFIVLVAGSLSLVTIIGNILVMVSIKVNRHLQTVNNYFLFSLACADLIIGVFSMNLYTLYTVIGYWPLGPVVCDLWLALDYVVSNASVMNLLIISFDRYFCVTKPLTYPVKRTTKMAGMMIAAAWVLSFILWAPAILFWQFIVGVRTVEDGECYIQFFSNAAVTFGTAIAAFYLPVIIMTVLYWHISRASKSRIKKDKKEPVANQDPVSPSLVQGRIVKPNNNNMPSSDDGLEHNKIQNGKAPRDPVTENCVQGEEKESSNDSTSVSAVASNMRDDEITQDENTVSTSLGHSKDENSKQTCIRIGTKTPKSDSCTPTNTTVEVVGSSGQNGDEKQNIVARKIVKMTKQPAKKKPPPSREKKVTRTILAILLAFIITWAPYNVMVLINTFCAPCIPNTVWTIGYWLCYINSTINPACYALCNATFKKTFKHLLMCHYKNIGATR

[2] = target: T2, 5-hydroxytryptamine receptor 1A (Homo sapiens) (UniProt P08908); assay: Binding affinity against 5-hydroxytryptamine 1 receptor using rabbit jugular vein assay in the presence of endothelium; conditions: Oryctolagus cuniculus; target entry is the homologue from another species
T2 sequence (whole entry): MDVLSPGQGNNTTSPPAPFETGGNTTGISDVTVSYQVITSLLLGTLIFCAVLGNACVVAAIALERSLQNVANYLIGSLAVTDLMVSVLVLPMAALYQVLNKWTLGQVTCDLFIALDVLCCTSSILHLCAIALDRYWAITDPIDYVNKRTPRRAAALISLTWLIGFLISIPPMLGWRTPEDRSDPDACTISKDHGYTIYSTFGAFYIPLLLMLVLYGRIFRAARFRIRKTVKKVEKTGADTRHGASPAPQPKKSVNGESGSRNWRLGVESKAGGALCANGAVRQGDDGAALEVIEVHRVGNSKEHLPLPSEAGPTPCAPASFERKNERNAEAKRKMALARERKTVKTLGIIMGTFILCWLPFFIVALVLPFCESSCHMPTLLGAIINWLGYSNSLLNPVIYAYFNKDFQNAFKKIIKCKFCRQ

[3] = target: Adrenergic receptor alpha-1 (Homo sapiens) (UniProt P35348+P25100+P35368); assay: Binding affinity against Alpha-1 adrenergic receptor using rabbit saphenous vein assay.; assay type: tissue-based; conditions: Oryctolagus cuniculus, target entry is the homologue from another species
[4] = target: Muscarinic acetylcholine receptor M3 (Homo sapiens) (UniProt P20309); assay: Binding affinity against Muscarinic acetylcholine receptor M3 using rabbit saphenous vein assay.; assay type: tissue-based; conditions: Oryctolagus cuniculus, target entry is the homologue from another species
[5] = target: 5-hydroxytryptamine receptor 2A (Homo sapiens) (UniProt P28223); conditions: Oryctolagus cuniculus
[6] = target: 5-hydroxytryptamine receptor 1D (Homo sapiens) (UniProt P28221); assay: (§1) Intrinsic activity against 5-hydroxytryptamine 1 receptor using rabbit saphenous vein assay.; assay type: tissue-based; conditions: Oryctolagus cuniculus, target entry is the homologue from another species
Procedure, shortened: (§2)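 Male New Zealand White rabbit saphenous vein rings (4–5 mm) in Krebs–Henseleit at 37 °C, pH 7.4, gassed with 95% O₂:5% CO₂, under 2 g passive force. Tissues got 30 min pargyline (500 μM) and phenoxybenzamine (0.3 μM), then were washed and checked with 1 μM 5-HT. A cumulative 5-HT curve was followed 60 min later by a test agonist curve. Potency is p[A₅₀]; α is test max/5-HT max; n ≥ 3.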

[7] = organism: Oryctolagus cuniculus; assay: as §1; assay type: tissue-based; procedure, shortened: as §2
[8] = target: Histamine H2 receptor (Homo sapiens) (UniProt P25021); assay: Binding affinity against H2 receptor using rabbit saphenous vein assay.; assay type: tissue-based; conditions: Oryctolagus cuniculus, target entry is the homologue from another species
[9] = target: D(2) dopamine receptor (Homo sapiens) (UniProt P14416); assay: Binding affinity against Dopamine receptor D2 using rabbit saphenous vein assay.; assay type: tissue-based; conditions: Oryctolagus cuniculus, target entry is the homologue from another species
[10] = target: D(2) dopamine receptor (Rattus norvegicus, UniProt P61169); assay: Binding affinity against Dopamine receptor D2 in rat striatum using [3H]-spiperone as radioligand; assay type: tissue-based
Procedure, shortened: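 Incubation was 30 min at 27 °C in Tris-HCl 50 mM/CaCl₂ 5 mM/0.1% ascorbate/10 mM pargyline buffer. Bound and free label were separated by filtration and counted by liquid scintillation. pK_i or pIC₅₀ is the mean of n ≥ 3.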

[11] = target: 5-hydroxytryptamine receptor 1D (Homo sapiens) (UniProt P28221); assay: The compound was tested for intrinsic activity against 5-HT1D receptor; conditions: Oryctolagus cuniculus
Procedure, shortened: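 Rabbit saphenous vein rings (male New Zealand White; 4–5 mm) mounted on tungsten wires in Krebs–Henseleit buffer, pH 7.4, 37 °C, gassed with 95% O2/5% CO2, at 2 g passive force. Pretreated for 30 min with pargyline (500 μM) and phenoxybenzamine (0.3 μM), then washed. Cumulative 5-HT curve, then after 60 min a test agonist curve. Potency is p[A50]; α is test maximum/5-HT maximum; n ≥ 3.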

[12] = target: 5-hydroxytryptamine receptor 1B (Homo sapiens, UniProt P28222); assay: Binding affinity against 5-hydroxytryptamine 1D receptor beta using rabbit saphenous vein assay.; assay type: tissue-based
Procedure, shortened: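 Saphenous vein rings (4–5 mm) from male New Zealand White rabbits, in Krebs–Henseleit buffer at 37 °C, pH 7.4, gassed 95% O2/5% CO2, 2 g passive force. Pretreated with pargyline (500 μM) and phenoxybenzamine (0.3 μM) for 30 min, then washed. A cumulative 5-HT curve was followed after 60 min by a curve to the test agonist. p[A50] and α relative to 5-HT maximum were derived; mean of n ≥ 3.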

Chain of 5-hydroxytryptamine receptor 1D (Homo sapiens) (P28221 whole entry): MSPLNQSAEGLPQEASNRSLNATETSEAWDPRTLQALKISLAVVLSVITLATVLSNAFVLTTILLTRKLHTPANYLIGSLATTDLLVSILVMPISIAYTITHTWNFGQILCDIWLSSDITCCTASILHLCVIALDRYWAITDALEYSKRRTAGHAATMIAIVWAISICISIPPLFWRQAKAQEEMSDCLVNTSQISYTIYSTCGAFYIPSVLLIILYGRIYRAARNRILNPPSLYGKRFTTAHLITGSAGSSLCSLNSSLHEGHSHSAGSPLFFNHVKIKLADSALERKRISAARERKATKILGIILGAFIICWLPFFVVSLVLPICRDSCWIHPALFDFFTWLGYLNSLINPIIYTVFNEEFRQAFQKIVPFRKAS
Chain of 5-hydroxytryptamine receptor 1B (P28222 whole entry): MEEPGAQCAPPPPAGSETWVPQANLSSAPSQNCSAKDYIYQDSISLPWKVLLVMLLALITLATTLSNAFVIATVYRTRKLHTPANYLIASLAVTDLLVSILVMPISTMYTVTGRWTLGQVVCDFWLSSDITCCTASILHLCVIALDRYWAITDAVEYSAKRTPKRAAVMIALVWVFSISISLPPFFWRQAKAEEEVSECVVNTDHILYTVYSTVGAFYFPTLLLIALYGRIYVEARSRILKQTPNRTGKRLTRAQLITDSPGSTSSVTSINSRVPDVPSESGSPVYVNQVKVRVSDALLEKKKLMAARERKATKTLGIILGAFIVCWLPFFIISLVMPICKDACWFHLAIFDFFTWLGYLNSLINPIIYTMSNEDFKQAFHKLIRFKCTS
Chain of 5-hydroxytryptamine receptor 2A (Homo sapiens) (P28223 whole entry): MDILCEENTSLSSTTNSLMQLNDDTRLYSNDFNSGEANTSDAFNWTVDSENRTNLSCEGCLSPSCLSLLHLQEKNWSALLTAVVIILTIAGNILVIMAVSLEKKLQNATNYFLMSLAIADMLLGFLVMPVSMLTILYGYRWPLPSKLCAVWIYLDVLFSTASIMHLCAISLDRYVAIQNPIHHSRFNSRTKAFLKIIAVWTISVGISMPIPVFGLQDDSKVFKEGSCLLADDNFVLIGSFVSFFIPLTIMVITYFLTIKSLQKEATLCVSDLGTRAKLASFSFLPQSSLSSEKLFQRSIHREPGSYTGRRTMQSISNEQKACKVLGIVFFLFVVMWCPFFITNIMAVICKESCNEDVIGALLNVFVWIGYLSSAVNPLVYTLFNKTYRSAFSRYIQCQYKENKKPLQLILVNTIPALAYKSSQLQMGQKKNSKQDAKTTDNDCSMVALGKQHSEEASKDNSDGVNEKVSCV
Chain of Histamine H2 receptor (Homo sapiens) (P25021 whole entry): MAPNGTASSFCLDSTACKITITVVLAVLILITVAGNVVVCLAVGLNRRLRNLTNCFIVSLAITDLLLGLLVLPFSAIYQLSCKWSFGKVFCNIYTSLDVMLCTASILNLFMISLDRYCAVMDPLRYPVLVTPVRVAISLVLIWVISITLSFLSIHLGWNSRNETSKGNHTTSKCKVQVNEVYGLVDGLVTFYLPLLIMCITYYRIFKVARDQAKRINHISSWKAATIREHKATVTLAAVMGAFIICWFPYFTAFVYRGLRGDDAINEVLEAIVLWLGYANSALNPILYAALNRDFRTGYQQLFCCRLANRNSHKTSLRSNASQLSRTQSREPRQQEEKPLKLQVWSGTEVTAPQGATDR
Chain of D(2) dopamine receptor (Homo sapiens) (P14416 whole entry): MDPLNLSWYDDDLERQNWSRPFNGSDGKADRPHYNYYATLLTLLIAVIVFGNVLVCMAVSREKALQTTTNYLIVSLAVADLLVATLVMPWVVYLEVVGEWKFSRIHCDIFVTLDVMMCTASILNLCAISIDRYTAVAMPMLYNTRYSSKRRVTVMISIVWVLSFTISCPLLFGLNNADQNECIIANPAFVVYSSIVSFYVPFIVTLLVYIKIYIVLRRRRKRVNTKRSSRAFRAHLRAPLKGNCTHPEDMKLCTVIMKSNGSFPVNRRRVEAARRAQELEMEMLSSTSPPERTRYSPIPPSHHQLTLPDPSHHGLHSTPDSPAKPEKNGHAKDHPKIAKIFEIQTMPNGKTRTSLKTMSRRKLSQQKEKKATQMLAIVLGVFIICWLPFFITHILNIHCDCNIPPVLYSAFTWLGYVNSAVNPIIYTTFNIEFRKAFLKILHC
Chain of Muscarinic acetylcholine receptor M3 (Homo sapiens) (P20309 whole entry, looked up): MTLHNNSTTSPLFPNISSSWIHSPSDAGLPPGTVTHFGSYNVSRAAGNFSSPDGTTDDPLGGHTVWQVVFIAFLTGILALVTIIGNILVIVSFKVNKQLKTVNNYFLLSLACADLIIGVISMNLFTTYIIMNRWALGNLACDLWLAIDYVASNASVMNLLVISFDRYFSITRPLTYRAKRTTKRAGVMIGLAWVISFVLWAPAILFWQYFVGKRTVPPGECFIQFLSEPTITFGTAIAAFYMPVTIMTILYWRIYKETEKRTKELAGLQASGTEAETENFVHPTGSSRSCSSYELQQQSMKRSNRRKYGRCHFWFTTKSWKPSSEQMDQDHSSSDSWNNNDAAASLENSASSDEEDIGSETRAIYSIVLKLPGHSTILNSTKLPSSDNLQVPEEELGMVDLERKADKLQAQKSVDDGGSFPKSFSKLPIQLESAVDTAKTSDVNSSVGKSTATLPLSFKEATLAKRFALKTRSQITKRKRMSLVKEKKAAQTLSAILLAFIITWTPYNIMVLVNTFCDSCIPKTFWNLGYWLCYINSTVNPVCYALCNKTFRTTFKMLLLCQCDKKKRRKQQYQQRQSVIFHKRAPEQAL
Chain of D(2) dopamine receptor (P61169 whole entry): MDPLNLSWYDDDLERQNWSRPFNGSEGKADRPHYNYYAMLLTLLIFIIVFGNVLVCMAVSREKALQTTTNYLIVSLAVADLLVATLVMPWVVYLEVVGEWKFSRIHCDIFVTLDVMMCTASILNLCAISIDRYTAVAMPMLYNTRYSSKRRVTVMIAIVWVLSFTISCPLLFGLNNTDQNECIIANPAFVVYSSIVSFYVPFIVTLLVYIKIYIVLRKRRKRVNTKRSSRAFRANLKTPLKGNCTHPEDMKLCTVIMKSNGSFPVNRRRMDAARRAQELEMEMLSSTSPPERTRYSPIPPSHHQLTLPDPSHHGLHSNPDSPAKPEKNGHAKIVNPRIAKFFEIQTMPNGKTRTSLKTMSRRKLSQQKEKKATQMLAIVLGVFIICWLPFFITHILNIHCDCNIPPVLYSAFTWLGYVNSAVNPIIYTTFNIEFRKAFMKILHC

**Q.** For `CN(C)CCc1c[nH]c2ccc(C[C@H]3COC(=O)N3)cc12` [ZOLMITRIPTAN], which p[A50] [1] is on record?
**A.** Its p[A50] is less than 4.5.

**Q.** What about the p[A50] [2] of the same compound?
**A.** The p[A50] was 6.45.

**Q.** What about the p[A50] [3] of the same compound?
**A.** The p[A50] was less than 4.

**Q.** And the p[A50] [4]?
**A.** Its p[A50] is less than 4.5.

**Q.** What about the p[A50] [5] of the same compound?
**A.** Its p[A50] is 6.6.

**Q.** What about the p[A50] [6] of the same compound?
**A.** Its p[A50] is 8.7.

**Q.** What about the Intrinsic activity [7] of the same compound?
**A.** Its Intrinsic activity is 0.77.

**Q.** And the p[A50] [8]?
**A.** Its p[A50] is less than 4.5.

**Q.** And the p[A50] [9]?
**A.** Its p[A50] is less than 4.

**Q.** And the Kd [10]?
**A.** The Kd was 0.04 nM.

**Q.** And the Intrinsic activity [11]?
**A.** The Intrinsic activity was 0.77.

**Q.** And the Kd [12]?
**A.** Its Kd is 1.5 nM.
